In all, about 2,100 compounds went through this assay and about 75 (4%) were called active.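 How the source made its calls: active means calcium fluorescence trace judged by eye to show a response, as agonist, enhancer of the glutamate response, or inhibitor; inactive means trace judged by eye to show no response.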 Shown is part of a subset that was picked to be rich in actives.
The compounds below were run against Metabotropic glutamate receptor 8 (Rattus norvegicus) (UniProt P70579) (assay: rat mGlu8 modulation via Gqi9 calcium signal, confirmation, counter-screen for GIRK activator project, cell-based, HEK293 rmGlu8, Gqi9 chimera, Fluo-4 calcium (AID 623869)). Conditions: HEK293 rmGlu8/Gqi9 calcium flux, Fluo-4 fluorescence; glutamate at EC20 added after compound.
Chain of Metabotropic glutamate receptor 8 (Rattus norvegicus) (P70579 whole entry, looked up): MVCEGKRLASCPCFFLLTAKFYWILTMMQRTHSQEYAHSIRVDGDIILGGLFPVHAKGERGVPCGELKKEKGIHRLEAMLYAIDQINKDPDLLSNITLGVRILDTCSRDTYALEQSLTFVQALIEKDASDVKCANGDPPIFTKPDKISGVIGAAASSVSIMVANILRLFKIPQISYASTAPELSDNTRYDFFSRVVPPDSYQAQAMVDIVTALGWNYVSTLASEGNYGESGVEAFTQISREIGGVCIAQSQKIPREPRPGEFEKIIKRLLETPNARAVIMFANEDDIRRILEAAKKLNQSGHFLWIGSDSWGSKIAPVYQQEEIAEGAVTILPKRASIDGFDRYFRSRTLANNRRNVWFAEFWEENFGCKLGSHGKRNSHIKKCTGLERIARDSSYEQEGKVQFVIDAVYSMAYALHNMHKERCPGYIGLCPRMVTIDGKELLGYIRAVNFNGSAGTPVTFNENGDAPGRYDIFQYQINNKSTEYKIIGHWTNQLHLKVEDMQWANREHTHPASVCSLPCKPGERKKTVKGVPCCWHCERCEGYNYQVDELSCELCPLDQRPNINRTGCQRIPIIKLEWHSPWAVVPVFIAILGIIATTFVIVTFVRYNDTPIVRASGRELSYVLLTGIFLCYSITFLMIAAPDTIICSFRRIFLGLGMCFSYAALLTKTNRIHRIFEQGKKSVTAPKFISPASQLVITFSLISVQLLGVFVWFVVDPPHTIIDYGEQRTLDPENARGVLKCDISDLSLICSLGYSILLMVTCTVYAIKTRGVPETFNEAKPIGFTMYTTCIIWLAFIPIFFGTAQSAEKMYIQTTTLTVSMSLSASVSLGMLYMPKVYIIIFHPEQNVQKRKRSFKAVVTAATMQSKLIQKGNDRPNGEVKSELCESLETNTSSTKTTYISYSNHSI
Method in brief: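 system = HEK-293 cells stably expressing rat mGlu8, plus transient chimeric Gqi9 | measured by = Fluo-4 calcium fluorescence, 1 Hz | timing = compound pre-exposure 4 min, post-glutamate read 2 min | measure = F/F0 fluorescence traces judged visually for each well | medium = HEPES-buffered HBSS at pH 7.4 | doses = single compound addition from 20 µM solution, 0.2% DMSO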
In the case of O=C(COc1ccccc1)NC(=S)N1CCc2ccccc21, the outcome is reported as “inactive; 0”. For Cc1ccc(C(=O)Nc2nc(-c3ccccc3)c(-c3ccccc3)o2)cc1, the outcome was “inactive; 0”. For O=C(NC(=S)Nc1ccccc1)c1csnn1, the outcome was “inactive; 0”. In the case of CSc1nc(N2CCOCC2)c2c(c1C#N)CC(C)(C)OC2, the outcome is reported as “inactive; 0”. For CCNC(=S)Nc1nc2c(cc1C(=O)OCC)CCCC2, the outcome was “active; 2”. In the case of Cc1cc(C)n(-c2nnc(C)n2/N=C/c2ccccc2OCc2ccccc2Cl)n1, the outcome is reported as “inactive; 0”. With CCn1c(=O)c(C(=O)NCCCO)c(O)c2ccccc21 the outcome was “active; 2”. For O=C(NC(=S)N1CCN(c2ccc(Cl)cc2[N+](=O)[O-])CC1)c1ccco1, the outcome was “inactive; 0”. COc1ccccc1C(=O)NNC(=S)NC(=O)c1ccco1 was tested, and the outcome was “inactive; 4”. With CN(C)CCCNC(=O)c1ccc(-c2nc(-c3ccc(Cl)cc3)cs2)cc1 the outcome was “inactive; 0”. For Cc1ccc(C(=O)NNC(=S)NC(=O)COc2ccccc2)cc1, the outcome was “active; 1”. With Cc1ccc(-c2cc(-c3ccccc3)[nH]c(=S)c2C#N)cc1 the outcome was “inactive; 0”. In the case of CC(c1ccc(Cl)cc1)n1c(-c2ccc3ccccc3n2)n[nH]c1=S (stereo unspecified), the outcome is reported as “inactive; 0”. In the case of CCc1ccc2c(c1)c(N=NC1=NC(=O)CS1)c(O)n2C, the outcome is reported as “inactive; 0”. In the case of O=C(COc1ccccc1Cl)NC(=S)N1CCc2ccccc21, the outcome is reported as “inactive; 0”. With CC1=NCCN1S(=O)(=O)c1cc(Cl)ccc1Cl the outcome was “inactive; 0”. CCSc1ccccc1C(=O)Nc1cccnc1 was tested, and the outcome was “inactive; 0”. For COC(=O)c1ccc(CSc2nnc(Nc3ccccc3OC)s2)o1, the outcome was “inactive; 0”. For Cc1cc([N+](=O)[O-])ccc1-c1ccc(C2Nc3ccccc3C(=O)N2O)o1 (stereo unspecified), the outcome was “active; 2”. For CCCCn1c(=S)[nH]c2c(oc3ccc(Cl)cc32)c1=O, the outcome was “inactive; 0”. In the case of Oc1ccccc1CNc1ccc(Br)cn1, the outcome is reported as “active; -1”. For Cc1ccc(OCC(=O)NNC(=O)C(=O)NC(C)(C)C)cc1, the outcome was “inactive; 0”. In the case of Cc1cccc(NC(=S)NNC(=O)c2csc3c2CCCC3)c1, the outcome is reported as “inactive; 0”. For O=C(N/N=C1/C(=O)c2cccc3cccc1c23)c1ccc(Cl)cc1, the outcome was “inactive; 0”. With CC(C)C(=O)Nc1ccccc1N1CCN(C(=O)c2ccccc2)CC1 the outcome was “inactive; 0”. For FC(F)(F)c1cccc(N2CCN(C(=S)NC3CCCCC3)CC2)c1, the outcome was “inactive; 0”. Fc1cccc2sc(Nc3nnc(-c4ccco4)o3)nc12 was tested, and the outcome was “inactive; 0”. In the case of COc1ccc(/C=N\NC(=S)SCN2C(=O)C3CCC(C)(C2=O)C3(C)C)cc1 (stereo unspecified), the outcome is reported as “inactive; 0”. For O=C1CC(C(F)(F)C(F)(F)C(F)(F)F)=Nc2ccccc2N1, the outcome was “inactive; 0”. In the case of CCN(CC)C(=O)CSc1nc2ccccc2c(=O)n1-c1ccccc1OC, the outcome is reported as “inactive; 0”. In the case of Cc1ccc(C(=O)NC(=S)Nc2ccccc2C(F)(F)F)cc1, the outcome is reported as “inactive; 0”. CCN(c1ccccc1)S(=O)(=O)c1ccc(NC(=S)NC(=O)c2ccc(Br)o2)cc1 was tested, and the outcome was “inactive; 0”. O=C(Nc1nnc(-c2ccc(Cl)cc2)o1)c1nc2ccccc2s1 was tested, and the outcome was “inactive; 0”. CNC(=S)N/N=C1\C(=O)c2cccc3cccc1c23 was tested, and the outcome was “inactive; 0”. In the case of C=CCn1c(O)c(N=NC(=O)OC(C)(C)C)c2ccccc21, the outcome is reported as “inactive; 0”. For c1ccc(Cc2nnc(-c3ccccc3)o2)cc1, the outcome was “active; -1”. CC1(C)Cc2c(sc3[nH]c(=S)n(Cc4ccco4)c(=O)c23)CO1 was tested, and the outcome was “inactive; 0”. In the case of Cc1cc(NC(=O)Nc2ccccc2)n(-c2ccccc2)n1, the outcome is reported as “inactive; 0”. For Cc1ccc(C)c(C(=O)c2c(C)nc3sccn23)c1, the outcome was “active; -1”. CCOC(=O)c1ccccc1NC(=O)CSc1nnc(Cc2cccn2C)n1-c1ccc(C)cc1 was tested, and the outcome was “inactive; 0”. Cc1ccc(-c2csc3nc[nH]c(=S)c23)cc1C was tested, and the outcome was “inactive; 0”. With O=C(c1ccco1)N1CCN(c2ncnc3scc(-c4cccs4)c23)CC1 the outcome was “active; 2”. C=COCCNC(=O)Nc1ccc(Cl)c(Cl)c1 was tested, and the outcome was “inactive; 4”. Cc1ccc(N2C(=S)N=C(Nc3ccccc3C)C23CCOC(C)(C)C3)cc1 (stereo unspecified) was tested, and the outcome was “inactive; 0”. Cc1ccc(-c2cc(-c3n[nH]c(=S)o3)c3ccccc3n2)cc1 was tested, and the outcome was “inactive; 0”. With CCCc1cc(-c2n[nH]c(=S)n2Cc2ccccc2)cs1 the outcome was “active; -1”. O=C(NC(=S)N1CCc2ccccc21)c1ccccc1Br was tested, and the outcome was “inactive; 0”. Cc1ccc(C)c(N=C2CCCN2Cc2ccccc2)c1C#N was tested, and the outcome was “inactive; 0”. For CCOC(=O)Cc1csc(NC(=S)NC(=O)c2ccccc2Br)n1, the outcome was “inactive; 0”. COc1ccccc1C(=O)NNC(=S)NC(=O)c1sc2ccccc2c1Cl was tested, and the outcome was “active; 1”. CCCN(CC1CC1)C(=S)Nc1ccc(Oc2ccccc2)cc1 was tested, and the outcome was “inactive; 0”. In the case of Cc1ccccc1C(=O)NC(=S)Nc1ccc(Oc2ccc(Cl)cc2)cc1, the outcome is reported as “inactive; 4”. COC(=O)c1ccc(CSc2ccc3nnc(-c4ccccc4)n3n2)o1 was tested, and the outcome was “active; 2”. O=C(CCc1ccccc1)NNC(=S)NC(=O)c1ccc(Cl)cc1 was tested, and the outcome was “active; 1”. CN(C)S(=O)(=O)c1cccc(NC(=S)Nc2ccc(Cl)cc2Cl)c1 was tested, and the outcome was “inactive; 4”. With FC(F)(F)c1cnc(NNC(=S)Nc2ccc(Cl)cc2)c(Cl)c1 the outcome was “inactive; 4”. O=C(NN=C(Cc1ccccc1)Cc1ccccc1)c1ccc(F)cc1 was tested, and the outcome was “inactive; 0”. In the case of CCOC(=O)C1=C(C)Nc2nnnn2C1c1ccccc1Cl (stereo unspecified), the outcome is reported as “inactive; 0”. For Cc1onc(-c2ccccc2)c1C(=O)NC(=S)Nc1sc2c(c1C#N)CCCC2, the outcome was “inactive; 0”. Cc1ccccc1C(=O)NNC(=S)NC(=O)c1ccc(Cl)cc1Cl was tested, and the outcome was “active; 1”. With CCOC(=O)c1ccc(NC(=S)NC2CCCC2)cc1 the outcome was “inactive; 4”. O=C(NC(=S)NNC(=O)c1cccs1)c1ccc(Br)o1 was tested, and the outcome was “active; 1”. For Cc1ccc(NC(=O)CSC(N)=O)cc1Cl, the outcome was “inactive; 0”. Cc1ccc(C)c(NC(=S)NNC(=O)c2cc3c(s2)CCC(C)C3)c1 (stereo unspecified) was tested, and the outcome was “inactive; 0”. For O=C(NC(=S)N1CCCc2ccccc21)c1ccc([N+](=O)[O-])cc1, the outcome was “inactive; 0”. With Cc1ccc2c(c1)NC(=O)CC(c1ccccc1)=N2 the outcome was “active; 2”. For Cc1ccc(N=C2CCCN2Cc2ccccc2)c(C#N)c1, the outcome was “inactive; 0”. Cc1ccnc(NC(=S)NC(=O)c2cccs2)c1 was tested, and the outcome was “inactive; 0”. In the case of CCc1cc(C(=O)NNC(=S)Nc2cc(C)ccc2C)cs1, the outcome is reported as “inactive; 0”. For C=CCn1c(=S)[nH]c2ccc(Br)cc2c1=O, the outcome was “inactive; 0”. With Cc1ccc2nc(-c3ccc(O)cc3)c(Nc3ccc4c(c3)OCCO4)n2c1 the outcome was “inactive; -1”. For S=C(Nc1ccccc1Cl)Nc1ccc(Cl)cc1Cl, the outcome was “inactive; 0”. In the case of CCOC(=O)c1c(NC(=O)CSc2nnc(-c3ccncc3)n2Cc2ccco2)sc(C(C)=O)c1C, the outcome is reported as “inactive; 0”. CCc1ccc(Nc2nc3ccccc3c(=O)s2)cc1 was tested, and the outcome was “inactive; 0”. In the case of CCOC(=O)c1c(NS(=O)(=O)c2ccc(Br)cc2)sc2c1CCC2, the outcome is reported as “inactive; 0”. With O=C(NC(=S)N1CCCc2ccccc21)c1ccc(Br)cc1 the outcome was “inactive; 0”. For Cc1ccc(OCC(=O)NNC(=O)C(C)Sc2ncnc3sc(C)c(C)c23)cc1 (stereo unspecified), the outcome was “inactive; 0”. For O=C(NC(Nc1nc2ccc([N+](=O)[O-])cc2s1)(C(F)(F)F)C(F)(F)F)c1ccccc1Cl, the outcome was “active; -1”. With CC(=O)Nc1ccc(C(=O)CSc2nc3ccc(C)cc3[nH]2)cc1 the outcome was “inactive; 0”. In the case of Cn1c(N2CCCC2)nc2c1c(=O)n(Cc1ccc(Cl)cc1)c(=O)n2C, the outcome is reported as “active; 2”. With Fc1ccc(/C=N/n2c(-c3cccs3)n[nH]c2=S)cc1 the outcome was “inactive; 0”. With COC(=O)CSc1nc2ncccc2[nH]1 the outcome was “inactive; 0”. For S=c1nc(-c2ccc(Br)cc2)oc2c1CCCC2, the outcome was “inactive; 0”. In the case of CCC(C)n1c(=S)[nH]c2c(sc3ccc([N+](=O)[O-])cc32)c1=O (stereo unspecified), the outcome is reported as “inactive; 4”. In the case of CC1(C)CC(=O)C2=C(C1)OC(/N=C/N1CCOCC1)=C(C#N)C2c1ccccc1 (stereo unspecified), the outcome is reported as “inactive; 0”. Cc1cc(C)c2nc(NC(=O)c3cc(C)on3)sc2c1 was tested, and the outcome was “inactive; 0”. With Cn1c(=O)c2c(nc(-n3ccnc3)n2Cc2ccccc2)n(C)c1=O the outcome was “inactive; 0”. CSCSC1=C(C#N)C(c2ccccc2Cl)C(C(C)=O)=C(C)N1 (stereo unspecified) was tested, and the outcome was “inactive; 0”. With Cc1oc(-c2ccccc2)nc1CS(=O)CC(=O)O (stereo unspecified) the outcome was “inactive; 0”. For CCCc1nnc2n1N=C(c1ccc(OC)c(OC)c1)CS2, the outcome was “active; 2”. For COc1ccccc1/C=C/C(=O)NC(=S)N(C)C1CCCCC1, the outcome was “inactive; 0”. Cc1ccc(C)c(NC(=S)NNC(=O)c2csc3c2CCC(C)C3)c1 (stereo unspecified) was tested, and the outcome was “inactive; 0”. With Cc1ccc(C)c(NC(=S)NNC(=O)c2csc3c2CCCC3)c1 the outcome was “inactive; 0”. In the case of C/C(=N\NC(=O)c1ccc(Cl)cc1)c1ccc(Br)s1, the outcome is reported as “inactive; 0”. With Cc1ccccc1OCC(=O)NNC(=S)NC(=O)c1ccco1 the outcome was “active; 1”. For C=CCN(CC=C)C(=S)NC(=O)c1ccc([N+](=O)[O-])cc1, the outcome was “inactive; 0”. For CCOc1ccc2nc(/N=C/c3c(C)[nH]n(-c4ccc(C)cc4)c3=O)sc2c1, the outcome was “inactive; 0”. For CCOC(=O)c1c(NS(=O)(=O)Cc2ccccc2)sc2c1CCCC2, the outcome was “inactive; 0”. In the case of CC(C)Sc1nc2c(c(=O)[nH]1)C(c1cccs1)C1=C(CC(C)(C)CC1=O)N2 (stereo unspecified), the outcome is reported as “inactive; 0”. With Cc1cccc(C(=O)NC(=S)NNC(=O)c2cccs2)c1 the outcome was “active; 1”. For Cc1ccc(C(=O)NNc2nc3ccccc3nc2C(F)(F)F)cc1, the outcome was “inactive; 0”. For COC(=O)CSC1=NS(=O)(=O)c2ccccc21, the outcome was “active; -1”. With CCCc1ccc(OCC(=O)NNC(=S)NC(=O)c2ccco2)cc1 the outcome was “inactive; 3”. For COC(=O)c1sc(NC(=S)NC(=O)c2ccccc2)nc1C, the outcome was “inactive; 0”. Cc1ccccc1NC(=S)NC(=O)c1cncc(Br)c1 was tested, and the outcome was “inactive; 0”. In the case of O=C1c2ccccc2NC(c2ccc(-c3ccc(Br)cc3)o2)N1O (stereo unspecified), the outcome is reported as “inactive; 0”. For CCC(=O)N1CCN(c2ccccc2NC(=O)COc2cccc(C)c2)CC1, the outcome was “inactive; 0”. With C/C(=N\NC(=O)c1ccccc1O)c1ccc(Br)s1 the outcome was “inactive; 0”. With Cc1nc(SC2CCOC2=O)c2c(C)c(C)sc2n1 (stereo unspecified) the outcome was “inactive; 0”. In the case of CC(C)C1Cc2c(sc3[nH]c(=S)n(Cc4ccccc4)c(=O)c23)CO1 (stereo unspecified), the outcome is reported as “inactive; 0”. COc1ccc(C(=O)NNC(=S)NC(=O)c2ccco2)cc1 was tested, and the outcome was “inactive; 4”.
